Seven compounds from ChEMBL document CHEMBL1649370, “Penetratin analogues acting as antifungal agents” (2011) can be followed below.

What all share (assay type): functional
Assay [1] deals with Cryptococcus neoformans. Briefly: Antifungal activity against Cryptococcus neoformans ATCC 32264 assessed as inhibition of fungal growth at 100 uM after 48 hrs by microplate analysis. The settings on record: ATCC 32264, 48 h. A digest of the protocol:
(§1)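 Broth microdilution in RPMI-1640. Peptide DMSO stocks were diluted to final concentrations of 200–3.125, with DMSO ≤2%. Inoculum was 1–5×10³ CFU/mL from Sabouraud-chloramphenicol agar cultures (24 h, 35 °C). Plates were held in a moist, dark chamber at 35 °C: 24 h for C. albicans, 48 h for C. neoformans.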

The subject of assay [2] is Candida albicans. In words: Antifungal activity against Candida albicans ATCC 10231 assessed as inhibition of fungal growth at 25 uM after 24 hrs by microplate analysis. Particulars: ATCC 10231, 24 h. A digest of the protocol: as §1
Assay [3] concerns Candida albicans. Briefly: Antifungal activity against Candida albicans ATCC 10231 assessed as inhibition of fungal growth at 200 uM after 24 hrs by microplate analysis. The settings on record: ATCC 10231, 24 h. A digest of the protocol: as §1
In assay [4] the test system is Cryptococcus neoformans. In words: Antifungal activity against Cryptococcus neoformans ATCC 32264 assessed as inhibition of fungal growth at 6.25 uM after 48 hrs by microplate analysis. The settings on record: ATCC 32264, 48 h. The gist of the method: as §1
The subject of assay [5] is Candida albicans. Briefly: Antifungal activity against Candida albicans ATCC 10231 assessed as inhibition of fungal growth at 50 uM after 24 hrs by microplate analysis. Particulars: ATCC 10231, 24 h. The gist of the method:
as §1

Assay [6] has as its system Candida albicans. Briefly: Antifungal activity against Candida albicans ATCC 10231 assessed as inhibition of fungal growth at 100 uM after 24 hrs by microplate analysis. The settings on record: ATCC 10231, 24 h. A digest of the protocol: as §1
The subject of assay [7] is Cryptococcus neoformans. Briefly: Antifungal activity against Cryptococcus neoformans ATCC 32264 assessed as inhibition of fungal growth at 12.5 uM after 48 hrs by microplate analysis. The settings on record: ATCC 32264, 48 h. The gist of the method:
as §1

For assay [8], the system named is Cryptococcus neoformans. Briefly: Antifungal activity against Cryptococcus neoformans ATCC 32264 assessed as inhibition of fungal growth at 200 uM after 48 hrs by microplate analysis. The settings on record: ATCC 32264, 48 h. The gist of the method:
as §1

In assay [9] the test system is Cryptococcus neoformans. In words: Antifungal activity against Cryptococcus neoformans ATCC 32264 assessed as inhibition of fungal growth at 50 uM after 48 hrs by microplate analysis. The settings on record: ATCC 32264, 48 h. A digest of the protocol:
as §1

The test system of assay [10] is Candida albicans. Briefly: Antifungal activity against Candida albicans ATCC 10231 assessed as inhibition of fungal growth at 12.5 uM after 24 hrs by microplate analysis. The settings on record: ATCC 10231, 24 h. The gist of the method: as §1
Assay [11] concerns Cryptococcus neoformans. In words: Antifungal activity against Cryptococcus neoformans ATCC 32264 assessed as inhibition of fungal growth at 25 uM after 48 hrs by microplate analysis. Particulars: ATCC 32264, 48 h. A digest of the protocol: as §1
Assay [12] has as its system Candida albicans. Briefly: Antifungal activity against Candida albicans ATCC 10231 assessed as inhibition of fungal growth at 6.25 uM after 24 hrs by microplate analysis. Particulars: ATCC 10231, 24 h. The gist of the method: as §1

On to `CC[C@H](C)[C@H](NC(=O)[C@H](CCCCN)NC(=O)[C@@H](NC(=O)[C@H](CCC(N)=O)NC(=O)[C@H](CCCNC(=N)N)NC(=O)[C@H](Cc1c[nH]c2ccccc12)NC(=O)[C@H](CCCNC(=N)N)NC(=O)[C@H](Cc1ccccc1)NC(=O)[C@@H](N)Cc1cnc[nH]1)[C@@H](C)CC)C(=O)N[C@@H](Cc1c[nH]c2ccccc12)C(=O)N[C@@H](Cc1ccccc1)C(=O)N[C@@H](CCC(N)=O)C(=O)N[C@@H](CC(N)=O)C(=O)N[C@@H](CCCNC(=N)N)C(=O)N[C@@H](CCCNC(=N)N)C(=O)N[C@@H](CC[S+](C)[O-])C(=O)N[C@@H](CCCCN)C(=O)N[C@@H](Cc1c[nH]c2ccccc12)C(=O)N[C@@H](CCCCN)C(=O)N[C@@H](CCCCN)C(N)=O` (some centres undefined), for which the inhibition at 100 µM in assay [1] and in [6] was 100% each time. Also, the inhibition at 25 µM in [2] worked out at 5.96%; in assay [11], 100%. Besides, the inhibition at 200 µM in assay [3] and in assay [8] was 100% throughout. The inhibition at 6.25 µM in assay [4] turned out to be 95.1%; in assay [12], 2.9%. For the same compound, the inhibition at 50 µM in assay [5] turned out to be 93.7%; in assay [9], 100%. The inhibition at 12.5 µM came out at 99.3% in assay [7] and 3.95% in assay [10].

As for `N=C(N)NCCC[C@H](NC(=O)CNC(=O)[C@@H](N)Cc1ccc(O)cc1)C(=O)N[C@@H](CCCCN)C(=O)N[C@@H](CCCCN)C(=O)N[C@@H](CCCNC(=N)N)C(=O)N[C@@H](CCCNC(=N)N)C(=O)N[C@@H](CCC(N)=O)C(=O)N[C@@H](CCCNC(=N)N)C(=O)N[C@@H](CCCNC(=N)N)C(=O)N[C@@H](CCCNC(=N)N)C(=O)N[C@@H](CS)C(N)=O`, the inhibition at 100 µM was 100% in [1] and 99.1% in assay [6]. In addition, the values for the inhibition at 25 µM in [2] and in [11] were 6.71% and 1.75%, respectively. The inhibition at 200 µM worked out at 99.1% in assay [3] and 100% in assay [8]. The inhibition at 6.25 µM in [4] came to 0%; in assay [12] it was 4.97%. For the same compound, the inhibition at 50 µM in assay [5] came out at 6.75%; in assay [9] it was 61.3%. Further, the inhibition at 12.5 µM in [7] is 0%; in assay [10], 6.12%.

On to `C[C@@H]1[C@H](O)[C@@H](C)/C=C/C=C/C=C/C=C/C=C/C=C/C=C/[C@H](O[C@@H]2O[C@H](C)[C@@H](O)[C@H](N)[C@@H]2O)C[C@@H]2O[C@](O)(C[C@@H](O)C[C@@H](O)[C@H](O)CC[C@@H](O)C[C@@H](O)CC(=O)O[C@H]1C)C[C@H](O)[C@H]2C(=O)O` [AMPHOTERICIN B], for which the inhibition at 100 µM in assay [1] and in assay [6] was 100% in each case. Further, the inhibition at 25 µM in assay [2] and in assay [11] was 100% throughout. Moreover, the inhibition at 200 µM in [3] and in [8] was 100% in each case. In addition, the inhibition at 6.25 µM in [4] and in [12] was 100% throughout. Moreover, the inhibition at 50 µM in [5] and in [9] was 100% in each case. The inhibition at 12.5 µM in [7] and in assay [10] was 100% each time.

`CC(=O)N1CCN(c2ccc(OCC3COC(Cn4ccnc4)(c4ccc(Cl)cc4Cl)O3)cc2)CC1` (centres undefined) [KETOCONAZOLE]: the inhibition at 100 µM in assay [1] and in assay [6] was 100% throughout. Further, the inhibition at 25 µM in [2] and in assay [11] was 100% in each case. In addition, the inhibition at 200 µM in assay [3] and in assay [8] was 100% each time. In addition, the inhibition at 6.25 µM in assay [4] and in assay [12] was 100% in each case. Further, the inhibition at 50 µM in assay [5] and in assay [9] was 100% in each case. The inhibition at 12.5 µM in assay [7] and in assay [10] was 100% in each case.

With “H-KQIKIWFQNKKMKWKK-NH2 [KQIKIWFQNKKMKWKK-NH2]”, the inhibition at 100 µM in [1] and in assay [6] was 100% throughout. Moreover, the inhibition at 25 µM amounted to 8.41% in [2] and 98.5% in [11]. Further, the inhibition at 200 µM in assay [3] and in assay [8] was 100% each time. Also, the inhibition at 6.25 µM in [4] amounted to 64.5%; in [12], 3.24%. In addition, the inhibition at 50 µM in [5] and in assay [9] was 100% in each case. For the same compound, the inhibition at 12.5 µM in assay [7] was 72%; in assay [10], 5.97%.

For H-RQIRIWFQNRRMRWRR-NH2, the inhibition at 100 µM in assay [1] and in [6] was 100% throughout. The results for the inhibition at 25 µM in assay [2] and in assay [11] were 6.16% and 81.7%, respectively. The inhibition at 200 µM in assay [3] and in [8] was 100% throughout. In addition, the inhibition at 6.25 µM in [4] worked out at 43.3%; in [12], 3.71%. The inhibition at 50 µM in assay [5] was found to be 98.9%; in [9], 100%. For the same compound, the values for the inhibition at 12.5 µM in assay [7] and in assay [10] were 77.5% and 4.38%, respectively.

For the compound H-RWWKWWWWWRRWKWKK-NH2, the inhibition at 100 µM in assay [1] stood at 90%; in assay [6], 99.1%. In addition, the inhibition at 25 µM was determined as 30.9% in assay [2] and 44.2% in [11]. Moreover, the inhibition at 200 µM in assay [3] and in assay [8] was 100% in each case. The inhibition at 6.25 µM in assay [4] is 22.6%; in assay [12] it was 8.72%. In addition, the inhibition at 50 µM amounted to 95.8% in [5] and 77.5% in assay [9]. In addition, the values for the inhibition at 12.5 µM in assay [7] and in [10] were 31.5% and 14.8%, respectively.

A word on the inhibition: it is the change of the read-out against control, counted positive when it falls.
